From ChEMBL document CHEMBL1139485, “Tricyclic pyrazoles. 3. Synthesis, biological evaluation, and molecular modeling of analogues of the cannabinoid antagonist 8-chloro-1-(2',4'-dichlorophenyl)-N-piperidin-1-yl-1,4,5,6-tetrahydrobenzo[6,7]cyclohepta[1,2-c]pyrazole-3-carboxamide” (J Med Chem, 2005)
Calls of active or inactive are those of the source. No cut-off for these calls is given here.

How the values were obtained:
Cannabinoid receptor 1 = Cannabinoid receptor 1 (Mus musculus, UniProt P47746); assay: Displacement of [3H]CP-55940 from CB1 receptor in CD1 mouse brain; format: tissue-based
Summary of the method: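 Membranes from male CD-1 mouse brain (minus cerebellum) for CB1 or spleen for CB2, prepared in ice-cold TME buffer (50 mM Tris-HCl, 1 mM EDTA, 3.0 mM MgCl2, pH 7.4). 30–80 μg protein incubated with 0.5–1 nM [3H]CP-55,940, 1 h, 30 °C, with 5 mg/mL fatty-acid-free BSA. Nonspecific binding defined by 1 μM CP-55,940. Filtration, scintillation counting. IC50 from sigmoid fit converted to Ki. Triplicate, ≥5 experiments.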

Cannabinoid receptor 2 = Cannabinoid receptor 2 (Mus musculus, UniProt P47936); assay: Displacement of [3H]CP-55940 from CB2 receptor in CD1 mouse spleen; format: tissue-based
Summary of the method: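 Membranes from male CD-1 mouse brain (minus cerebellum) for CB1 or spleen for CB2, prepared in ice-cold TME buffer (50 mM Tris-HCl, 1 mM EDTA, 3.0 mM MgCl2, pH 7.4). Filtration, scintillation counting. IC50 from sigmoid fit converted to Ki. Triplicate, ≥5 experiments.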

[1] = biological target: Cannabinoid receptor (Mus musculus) (UniProt P47746+P47936); assay: Selectivity for CB1 receptor over CB2 receptor in CD1 mouse; format: protein assay
Mus musculus [2] = assay: Reversal of 0.5 mg/kg WIN-55212-2-induced inhibitory effect on upper gastrointestinal motility in CD1 mouse at 0.1 mg/kg ip; format: functional, organism-based
Summary of the method: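 Male CD-1 mice, n = 15–20 per group. Test drug 0.1 mg/kg ip given 10 min before WIN 55,212-2 (0.5 mg/kg ip), both in saline with 0.1% Tween-80. Intragastric carmine marker 20 min after agonist; mice killed 20 min later. Transit measured as % of small intestine length travelled by marker. ANOVA with Newman–Keuls test.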

Mus musculus [3] = assay: Effect on upper gastrointestinal motility in CD1 mouse at 0.1 mg/kg, ip; format: functional, organism-based; design: dose 0.1 mg/kg
Summary of the method: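 Male CD-1 mice (20–35 g), n = 15–20 per group. Drug in saline with 0.1% Tween-80 (12.5 mL/kg) given ip 30 min before intragastric red carmine (6 wt %/v in 0.5% methylcellulose, 0.3 mL/mouse). Mice killed 20 min later. Distance reached by the marker head expressed as % of small intestine length (pylorus to ileocaecal junction). Mean ± SEM.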

Mus musculus [4] = assay: Increase in upper gastrointestinal motility in CD1 mouse at 0.5 to 1 mg/kg, ip; format: functional; settings: dose mg/kg 0.5-1; route intraperitoneal
Summary of the method: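 Male CD-1 mice (20–35 g), n = 15–20 per group. Compound given ip in saline with 0.1% Tween-80, 30 min before intragastric red carmine marker (6% suspension in 0.5% methylcellulose, 0.3 mL/mouse). Killed 20 min later. Distance travelled by the marker head expressed as % of small-intestine length (pylorus to ileocaecal junction). Group mean ± SEM versus vehicle-treated mice, by ANOVA/Newman–Keuls.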

Sequence of Cannabinoid receptor (Mus musculus) (P47746 whole entry, looked up): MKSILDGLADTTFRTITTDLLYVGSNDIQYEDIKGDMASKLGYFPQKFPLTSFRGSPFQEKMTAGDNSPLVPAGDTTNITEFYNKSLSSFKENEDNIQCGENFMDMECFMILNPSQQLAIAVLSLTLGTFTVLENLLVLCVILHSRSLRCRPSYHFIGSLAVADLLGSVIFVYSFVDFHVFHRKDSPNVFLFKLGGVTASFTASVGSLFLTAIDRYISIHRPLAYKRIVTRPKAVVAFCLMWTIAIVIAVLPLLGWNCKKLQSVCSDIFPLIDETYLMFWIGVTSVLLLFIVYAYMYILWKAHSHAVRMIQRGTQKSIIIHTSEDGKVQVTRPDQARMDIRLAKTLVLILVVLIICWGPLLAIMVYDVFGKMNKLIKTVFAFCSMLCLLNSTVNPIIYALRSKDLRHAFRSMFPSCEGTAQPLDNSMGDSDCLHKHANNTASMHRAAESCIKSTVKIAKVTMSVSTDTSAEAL
Sequence of Cannabinoid receptor (Mus musculus) (P47936 whole entry, looked up): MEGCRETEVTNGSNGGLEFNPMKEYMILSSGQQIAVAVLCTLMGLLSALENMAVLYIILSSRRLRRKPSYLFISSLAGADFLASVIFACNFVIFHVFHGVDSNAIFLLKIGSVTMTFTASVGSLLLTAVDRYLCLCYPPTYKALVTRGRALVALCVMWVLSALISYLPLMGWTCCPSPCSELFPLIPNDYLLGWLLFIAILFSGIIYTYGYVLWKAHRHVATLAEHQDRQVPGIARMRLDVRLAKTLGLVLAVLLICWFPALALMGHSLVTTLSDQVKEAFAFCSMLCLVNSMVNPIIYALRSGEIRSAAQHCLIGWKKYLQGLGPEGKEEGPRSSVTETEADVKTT
Sequence of Cannabinoid receptor 1 (P47746 whole entry): as the sequence (P47746 whole entry, looked up) above
Sequence of Cannabinoid receptor 2 (P47936 whole entry): as the sequence (P47936 whole entry, looked up) above

## O=C(Nc1ccc(Cl)cc1)c1nn(-c2ccc(Cl)cc2Cl)c2c1CCCc1cc(Cl)ccc1-2
Cannabinoid receptor 1
  Ki: 2.5 nM (antagonist)
Cannabinoid receptor 2
  Ki: 79 nM (antagonist)
[1]
  Ratio Ki: 31.6

## O=C(NN1CCCCC1)c1nn(-c2ccc(Cl)cc2Cl)c2c1Cc1cc(Cl)ccc1-2
Cannabinoid receptor 1
  Ki: 2050 nM (antagonist)
Cannabinoid receptor 2
  Ki: 0.34 nM (antagonist)
[1]
  Ratio Ki: 0.000166

## O=C(NN1CCCCC1)c1nn(-c2ccc(Cl)cc2Cl)c2c1CCc1cc(Cl)ccc1-2
Cannabinoid receptor 1
  Ki: 14.8 nM (antagonist)
Cannabinoid receptor 2
  Ki: 227 nM (antagonist)
[1]
  Ratio Ki: 15.3

## COc1ccc(NC(=O)c2nn(-c3ccc(Cl)cc3Cl)c3c2CCCc2cc(Cl)ccc2-3)cc1
Cannabinoid receptor 1
  Ki: 0.013 nM (antagonist)
Cannabinoid receptor 2
  Ki: 43.3 nM (antagonist)
[1]
  Ratio Ki: 3300

## Cc1ccc2c(c1)CCCc1c(C(=O)NN3CCCC3)nn(-c3ccc(Cl)cc3Cl)c1-2
Cannabinoid receptor 1
  Ki: 0.11 nM (antagonist)
Cannabinoid receptor 2
  Ki: 386 nM (antagonist)
[1]
  Ratio Ki: 3510

## O=C(NN1CCCCC1)c1nn(-c2ccc(Cl)cc2Cl)c2c1CCCc1cc(Cl)ccc1-2
Cannabinoid receptor 1
  Ki: 0.00035 nM (antagonist)
Cannabinoid receptor 2
  Ki: 21 nM (antagonist)
[1]
  Ratio Ki: 60000

## O=C(NN1CCCCC1)c1nn(-c2ccc(Cl)cc2Cl)c2c1CCCc1cc(Br)ccc1-2
Cannabinoid receptor 1
  Ki: 0.008 nM (antagonist)
Cannabinoid receptor 2
  Ki: 37 nM (antagonist)
[1]
  Ratio Ki: 4620

## O=C(Nc1ccc(Cl)c(Cl)c1)c1nn(-c2ccc(Cl)cc2Cl)c2c1CCCc1cc(Cl)ccc1-2
Cannabinoid receptor 1
  Ki: 25.8 nM (antagonist)
Cannabinoid receptor 2
  Ki: > 500 nM

## O=C(NC1CCCCC1)c1nn(-c2ccc(Cl)cc2Cl)c2c1CCCc1cc(Cl)ccc1-2
Cannabinoid receptor 1
  Ki: 0.3 nM (antagonist)
Cannabinoid receptor 2
  Ki: 0.65 nM (antagonist)
[1]
  Ratio Ki: 2.16

## O=C(NN1CCCCC1)c1nn(-c2ccc(Cl)cc2Cl)c2c1CCCc1ccc(Cl)cc1-2
Cannabinoid receptor 1
  Ki: 31.2 nM (antagonist)
Cannabinoid receptor 2
  Ki: 26.8 nM (antagonist)
[1]
  Ratio Ki: 0.86

## O=C(NN1CCCCC1)c1nn(-c2ccc(Cl)cc2Cl)c2c1CCCc1ccccc1-2
Cannabinoid receptor 1
  Ki: 168 nM (antagonist)
Cannabinoid receptor 2
  Ki: 18.1 nM (antagonist)
[1]
  Ratio Ki: 0.11

## O=C(NN1CCCCC1)c1nn(-c2ccc(Cl)cc2Cl)c2c1CCCc1c(Cl)cccc1-2
Cannabinoid receptor 1
  Ki: 9.84 nM (antagonist)
Cannabinoid receptor 2
  Ki: 31.6 nM (antagonist)
[1]
  Ratio Ki: 3.21

## Cc1ccc(NC(=O)c2nn(-c3ccc(Cl)cc3Cl)c3c2CCCc2cc(Cl)ccc2-3)cc1
Cannabinoid receptor 1
  Ki: 5.74 nM (antagonist)
Cannabinoid receptor 2
  Ki: 65 nM (antagonist)
[1]
  Ratio Ki: 11.3

## Cc1ccc2c(c1)CCCc1c(C(=O)NN3CCCCC3)nn(-c3ccc(Cl)cc3Cl)c1-2
Cannabinoid receptor 1
  Ki: 0.0052 nM (antagonist)
Cannabinoid receptor 2
  Ki: 0.46 nM (antagonist)
[1]
  Ratio Ki: 88.5

## O=C(Nc1ccccc1)c1nn(-c2ccc(Cl)cc2Cl)c2c1CCCc1cc(Cl)ccc1-2
Cannabinoid receptor 1
  Ki: 4.35 nM (antagonist)
Cannabinoid receptor 2
  Ki: 1.45 nM (antagonist)
[1]
  Ratio Ki: 0.33

## O=C(NN1CCCC1)c1nn(-c2ccc(Cl)cc2Cl)c2c1CCCc1cc(Cl)ccc1-2
Cannabinoid receptor 1
  Ki: 0.004 nM (antagonist)
Cannabinoid receptor 2
  Ki: 45 nM (antagonist)
[1]
  Ratio Ki: 11200

## O=C(NN1CCCCCC1)c1nn(-c2ccc(Cl)cc2Cl)c2c1CCCc1cc(Cl)ccc1-2
Cannabinoid receptor 1
  Ki: 0.001 nM (antagonist)
Mus musculus [2]
  Activity: Active
Cannabinoid receptor 2
  Ki: 2 nM (antagonist)
[1]
  Ratio Ki: 2000
Mus musculus [3]
  Activity: inactive
Mus musculus [4]
  Activity: 65%
